Tests used:
[1] = tested on: DLD-1 human colorectal adenocarcinoma; test: Cytotoxicity; assay type: cell-based
Outline: (§1)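 Test compound assessed for effect on proliferation of human PANC-1 pancreatic carcinoma and DLD-1 colorectal adenocarcinoma cells, both lines obtained from ATCC. The procedure follows a previously described protocol. Each sample was assayed at least three times to derive the final value.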

[2] = tested on: Pseudomonas aeruginosa (ATCC 27853); test: Antimicrobial assay, P. aeruginosa; assay type: cell-based; details: at the concentrations tested
[3] = tested on: Candida albicans (ATCC 44506); test: Antimicrobial assay, C. albicans; assay type: cell-based; details: at the concentrations tested
[4] = tested on: PANC-1 pancreatic carcinoma; test: Cytotoxicity; assay type: cell-based, human
Outline: as §1

[5] = tested on: NCI/ADR-Res (multi drug resistant ovarian cancer cell line); test: Cytotoxicity; assay type: cell-based, human; details: at a concentration of 5.2 µM
MCL-1 binding to Bak = MCL-1 binding to Bak (Homo sapiens, UniProt Q07820); test: MCL-1 assay
MCL-1 binding to Bak, sequence (Q07820 whole entry): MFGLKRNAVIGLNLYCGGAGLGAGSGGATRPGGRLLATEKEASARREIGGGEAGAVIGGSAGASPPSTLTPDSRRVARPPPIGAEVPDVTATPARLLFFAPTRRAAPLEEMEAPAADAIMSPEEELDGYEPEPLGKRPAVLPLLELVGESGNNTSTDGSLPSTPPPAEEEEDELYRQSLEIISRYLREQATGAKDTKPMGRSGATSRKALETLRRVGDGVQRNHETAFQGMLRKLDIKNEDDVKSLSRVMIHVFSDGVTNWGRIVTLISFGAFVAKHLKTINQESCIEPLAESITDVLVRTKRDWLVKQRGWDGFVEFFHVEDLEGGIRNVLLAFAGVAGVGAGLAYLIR

Structure (SMILES) | inhibitory activity against DLD-1 ([1]; at a concentration of 6.4 µM) | activity against Pseudomonas aeruginosa [2] | activity against Candida albicans [3] | inhibitory activity against PANC-1 ([4]; at a concentration of 6.4 µM) | inhibitory activity against NCI/ADR-Res [5] | inhibitory activity against DLD-1 ([1]; at a concentration of 5.2 µM) | inhibition of MCL-1 binding to Bak (in words) (MCL-1 binding to Bak) | inhibitory activity against PANC-1 ([4]; at a concentration of 5.2 µM)
CCC[C@@H](O)Cc1c(Br)c(O)c2c(=O)c3c(O)cc(O)c4c5c(O)cc(O)c6c(=O)c7c(O)c(Br)c(C[C@H](C)O)c8c1c2c(c34)c(c65)c78 [Gymnochrome E, 1,6,8,10,11,13-hexahydroxy-2,5-dibromo-3-(2-hydroxypropyl)-4-(2-hydroxypentyl)-phenanthroperylene-7,14-quinone] | did not show significant inhibitory activity | did not show activity | did not show activity | did not show significant inhibitory activity |  |  |  | 
CCC[C@@H](O)Cc1c(Br)c(O)c2c(=O)c3c(O)c(Br)c(O)c4c5c(O)c(Br)c(O)c6c(=O)c7c(O)c(Br)c(C[C@H](O)CCC)c8c1c2c(c34)c(c65)c78 [Gymnochrome F, 1,6,8,10,11,13-hexahydroxy-2,5,9,12-tetrabromo-3,4-(2-hydroxypentyl)-phenanthroperylene-7,14-quinone] |  | did not show activity | did not show activity |  | did not show significant inhibitory activity | did not show significant inhibitory activity | moderate inhibitor | did not show significant inhibitory activity
